This is one part of a sample in which hits are shown more often than they occur.
ALR H2O2 inh = inhibitors of human ALR sulfhydryl oxidase, primary screen, biochemical, H2O2 detection, HRP-luminol luminescence, single point. purified ALR, DTT oxidation. inhibition, % (test concentration not listed). 290,000 compounds, 3.8% hits;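 active means mean replicate inhibition above about 79%, with every replicate also reaching it, limit read from the data; inconclusive means only one of the two criteria met; inactive means mean below limit and not every replicate reaching it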
Target sequence (P55789 whole entry, looked up): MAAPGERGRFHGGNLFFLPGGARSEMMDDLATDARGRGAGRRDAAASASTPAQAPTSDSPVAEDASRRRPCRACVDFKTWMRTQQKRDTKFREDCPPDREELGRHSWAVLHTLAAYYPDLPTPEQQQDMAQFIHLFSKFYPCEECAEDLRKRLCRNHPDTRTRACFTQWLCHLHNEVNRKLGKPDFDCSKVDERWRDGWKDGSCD
N-glyco inh = increase of ERlucT glycosylation luciferase signal, primary screen, N-linked glycosylation inhibitor project, D54 ERlucT cells, luminescence, set 2 | D54 ERlucT glycosylation luciferase reporter, 24 h; percent of 100 nM tunicamycin response | reporter increase, % at 12.5 µM | 360,000 compounds, 0.23% hits;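 active means mean luciferase reporter signal, scaled so untreated is 0 and the glycosylation-blocking control 100, at or above a set limit in every replicate; inconclusive means mean reaches the limit but not every replicate does; inactive means mean below the limit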;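 further: luciferase carries N-glycosylation sites so blocking glycosylation raises the light; 0% = median of neutral control wells and 100% = median of 100 nM tunicamycin wells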
T cell modulator = modulators of CD8 T cell-vesicle binding, primary screen, mouse 2C CD8+ T cells, flow cytometry | 330,000 compounds, 0.068% hits | response (vesicle binding), % at 7 µM | 2C CD8+ T cell-vesicle binding; active compounds read low;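 active means response, share of CD8 T cells binding vesicles, and their 90th percentile fluorescence all below set limits, cut at about 80% in these data, passing the limit was not always enough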;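 further: values below 100% mean blocked vesicle binding to the CD8+ T cells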
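Benchmarks: naked versus QL9-loaded vesicles / Assay system: purified 2C TCR transgenic mouse naive CD8+ T cells / Technique: high-throughput flow cytometry with anti-B7-1 and anti-CD8 staining / Timing: Cell–vesicle co-incubation 1.5 h at 37 °C, staining 20 min on ice / Read-out: percent CD8+ FL2 mean versus row control / Probe or stimulus: QL9-loaded Drosophila micro-vesicles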
* hit, by the source's call; i = inactive; ? = inconclusive; · = no result given.

SMILES	ALR H2O2 inh	N-glyco inh	T cell modulator
COc1ccc(C2c3cc(OC)c(OC)cc3CCN2C(=O)c2cccc([N+](=O)[O-])c2)cc1OC (stereo not given)	-6	2	112
COCCNC(=O)CS(=O)Cc1nc(-c2ccc(OC)cc2)oc1C (stereo not given)	99*	3	315
CCN(CC)C(=O)CSc1nc(O)cc(=O)n1C	73	1	252
Cc1cc(C)nc(OC(=O)c2c(Cl)cc(Cl)cc2Cl)n1	-3	-6	460
O=C(NCc1ccc(F)cc1)C(=O)NCC1OCCN1C(=O)c1ccc(Cl)cc1 (stereo not given)	-11	2	559
COc1ccccc1N1CCN(C(c2cccs2)C(C)NC(=O)c2cccnc2)CC1 (stereo not given)	98*	-1	216
CCCN1C(=O)c2ccccc2NC1c1ccc(OC)cc1OC (stereo not given)	2	1	208
CCCc1n[nH]c(=O)c2c1nnn2Cc1ccccc1F	-4	-3	196
CCc1nc2ccc(C(=O)N(CC)CCN(C)C)cn2c1N(CC)CCOC	·	1	·
CCC1CCCCN1C(=O)COc1ccc2c(c1)OCO2 (stereo not given)	-60	1	628
O=C(NC1CC1)c1cc2cc(Br)ccc2s1	0	-2	274
CC(Nc1ccc(Br)cn1)c1cc(Cl)ccc1O (stereo not given)	·	-3	·
Cc1ccc(-c2nc(CS(=O)CC(=O)NCCCN3CCN(Cc4ccccc4)CC3)c(C)o2)cc1 (stereo not given)	99*	2	170
CC(=O)c1c(O)c2ccccc2n(Cc2ccccc2)c1=O	-1	-1	58*
S=C(NCC1CCCO1)N1CCN(c2ccccc2)CC1 (stereo not given)	98*	0	136
CC[C@]12c3[nH]c4cc(-c5ccco5)ccc4c3CCN1C(=O)[C@@H](CC(=O)NCc1cccc(C(F)(F)F)c1)C[C@@H]2C(=O)N1CCN(C(=O)c2ccco2)CC1	·	2	·
O=C(c1ccccc1)c1nccn1-c1ccc(Cl)nn1	-2	0	80
CC(=O)c1c(C)[nH]c(C(=O)CSc2nc3ccc(C)cc3[nH]2)c1C	97*	-3	257
COc1ccc(N2CCN(C(CNC(=O)c3ccc4c(c3)OCO4)c3ccco3)CC2)cc1 (stereo not given)	57	-2	563
Cc1cccc(NC(=O)CSc2nc(-c3ccccc3)c(C#N)c(=O)[nH]2)c1C	91*	-1	363
O=C1CSC(c2cccc([N+](=O)[O-])c2)N1c1ccc(O)cc1 (stereo not given)	-1	1	354
COc1ccc(-c2nc(NC(=O)CSCCO)sc2C)cc1	98*	-1	308
Cc1ccc(S(=O)(=O)/N=C(\CN2CCOCC2)N2CCCC2)cc1	4	0	349
CN(CC(=O)Nc1ccccc1Br)C(=O)c1cc2c(s1)CCCCC2	-6	-2	391
O=C(Cc1cccc(C(F)(F)F)c1)NCc1cccnc1	5	0	573
SMILES	ALR H2O2 inh	N-glyco inh	T cell modulator
O=C1c2ccccc2C(=O)c2c(O)c(O)cc(O)c21	·	0	289
O=c1[nH]c(CSc2ncnc3sc(-c4ccccc4)cc23)nc2ccccc12	14	33*	234
CC(C(=O)c1c[nH]c(C(=O)N=CN(C)C)c1)c1ncc(C(F)(F)F)cc1Cl (stereo not given)	2	5	338
O=c1[nH]nc(Sc2ccccc2)c(=S)[nH]1	·	2	·
CN(c1ccccc1)S(=O)(=O)c1cccc(NC(=O)C2CC(=O)N(Cc3ccccc3)C2)c1 (stereo not given)	-7	-3	389
Cc1ccc(F)cc1C(=O)N1CCCCC1c1cc(C(=O)Nc2cccc(C#N)c2)no1 (stereo not given)	·	-1	·
Cc1c(OCC(=O)NC(Cc2ccc(Cl)cc2)C(=O)O)ccc2c3c(c(=O)oc12)CCC3 (stereo not given)	6	2	406
CCN1CCN(C(=O)CCc2nnc3ccc(N4CCN(c5cccc(OC)c5)CC4)nn23)CC1	99*	-2	330
O=C(Nc1cccs1)Nc1c(F)cc(F)cc1Br	96*	-2	246
O=C(CSc1nnc2ccccn12)Nc1ccc2c(c1)OCCO2	-5	-1	257
O=c1cc(-c2ccc(O)cc2)oc2c(C3O[C@H](CO)[C@@H](O)[C@H](O)[C@H]3O)c(O)cc(O)c12 (stereo not given in full)	15	4	443
CC(=O)N1CCc2cc(S(=O)(=O)NCCC(=O)NCCc3ccc(Cl)cc3)ccc21	1	0	245
O=C(Nc1cccc(NC(=O)c2ccco2)c1)c1cccc(Br)c1	·	-2	446
CCOc1ccc(NC(=O)Nc2ccc3c(c2)nnn3C)cc1	99*	0	569
COc1cc(C(C)=O)ccc1OC(=O)N1CCOCC1	·	2	·
O=[N+]([O-])c1ccc(Cl)cc1NCC1CCCO1 (stereo not given)	5	-1	4
CN(C)C(=O)C1Cc2ccccc2CN1S(=O)(=O)c1ccc(F)cc1 (stereo not given)	-1	0	222
CC(C)Oc1ccc(CNC(=O)CCCN2C(=O)C(c3ccccc3)Oc3cccnc32)cc1 (stereo not given)	-1	-2	337
CCN(CC)S(=O)(=O)c1ccc(NC(=O)C2CC(=O)N(c3ccc4c(c3)OCCO4)C2)cc1 (stereo not given)	·	-4	·
CCC(NC(=O)c1cc(COc2ccc(C)nc2)on1)c1ccc(C)cc1 (stereo not given)	0	-3	361
Cc1c(O)nc(SCC(=O)Nc2cccc(C(F)(F)F)c2)n(-c2ccccc2)c1=O	99*	3	362
CC1CN(C(=O)COC(=O)Cc2ccc(Cl)cc2)CC(C)O1 (stereo not given)	0	0	382
Cc1ccc(-c2nc(SCC(=O)NCCN3C(=O)CSC3=O)[nH]c2-c2ccc(C)cc2)cc1	88*	·	503
Cc1ccc2nc(-c3ccccn3)c(N)n2c1	·	-20	·
Cc1ccc(Nc2c(-c3ccc(N4CCOCC4)cc3)nc3ncccn23)c(C)c1	·	-3	513
SMILES	ALR H2O2 inh	N-glyco inh	T cell modulator
Cc1nc2cc3sc(C)nc3cc2s1	-36	3	353
O=C(NCCCN1CCCCCC1)c1ccc2c(Cl)c3c(nc2c1)CCCC3	13	-6	234
Cc1occc1-c1nnc(SCC(=O)c2cc3ccccc3oc2=O)o1	98*	0	380
O=C(O)CN1C(=O)/C(=C/c2cccc(Cl)c2)Oc2ccccc21	81*	2	183
CCCc1ccc(Oc2coc3cc(OCC(=O)Nc4ccccc4C)ccc3c2=O)cc1	2	-2	380
O=C1c2ccccc2NC(c2ccc(-c3ccc(F)cc3)o2)N1O (stereo not given)	48	-3	140
O=C(NNc1ccccc1)/C(=C\c1cccnc1)NC(=O)c1ccccc1	98*	1	378
C=CCn1c(-c2cc(-c3ccc(C)cc3)nc3ccccc23)n[nH]c1=S	94*	3	442
COc1ccccc1C(C)NS(=O)(=O)c1cccs1 (stereo not given)	1	·	664
Cc1ccc(CNC(=O)CS(=O)Cc2nc(-c3ccccc3C)oc2C)cc1 (stereo not given)	26	1	684
O=C1N[C@H](C(=O)O)CS1	4	·	534
CN(C)c1ccc(C2C3C(=O)N(c4ccc(C(=O)O)cc4)C(=O)C3ON2c2ccccc2)cc1 (stereo not given)	76*	1	844
CSCC[C@@H](CO)NC(=O)[C@H]1O[C@@H](n2ccc(N)nc2=O)[C@H](O)[C@@H]1O	·	3	·
O=C(NCc1ccco1)c1cccs1	·	2	186
Cc1c(C(=O)NCc2ccc3c(c2)OCCO3)sc(=O)n1Cc1ccc(C(=O)N(C)C)cc1	·	-3	·
COc1ccc2[nH]c3c(NCCC4=CCCCC4)ncnc3c2c1	·	10	·
CCCSc1cc(NCCOC(=O)CCC)c([N+](=O)[O-])c2nonc12	97*	10	90
CCc1ccc(CN(C)CCc2ccccn2)cc1	2	1	230

Bioassay records (PubChem)
